{
  "source": "PubChem BioAssay AID720702",
  "about": "(The Scripps Research Institute Molecular Screening Center, 2013)",
  "note": "Screen size: about 370,000 compounds; about 1,200 (0.32%) were called active. Shown is part of a subset that was picked to be rich in actives. A number with no mark means an inactive call.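 The calls were made as follows: active = inhibition above the mean of all tested compounds plus 3 SD, set per campaign (cut at about 25% in these data); inactive = the rest.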",
  "data": [
    {"target": "Tyrosyl-DNA phosphodiesterase 2 (Homo sapiens) (UniProt O95551)", "sequence (O95551 whole entry, looked up)": "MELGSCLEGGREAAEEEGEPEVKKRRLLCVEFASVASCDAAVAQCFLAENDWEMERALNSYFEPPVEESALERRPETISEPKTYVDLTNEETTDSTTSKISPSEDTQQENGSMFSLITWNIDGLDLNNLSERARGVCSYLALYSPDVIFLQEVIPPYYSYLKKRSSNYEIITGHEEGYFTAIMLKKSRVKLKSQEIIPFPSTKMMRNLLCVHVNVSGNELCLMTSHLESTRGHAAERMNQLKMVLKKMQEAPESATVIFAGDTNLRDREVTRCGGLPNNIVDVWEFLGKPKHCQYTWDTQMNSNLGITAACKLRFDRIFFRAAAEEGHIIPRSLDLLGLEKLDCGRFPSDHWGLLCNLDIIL", "test": "human TDP2 enzyme inhibitors, primary screen, biochemical, epi absorbance, recombinant enzyme (AID 720702);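 also: 0% = DMSO with enzyme and 100% = buffer with substrate but no TDP2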", "conditions": "recombinant TDP2, T5PNP hydrolysis, p-nitrophenol absorbance 415 nm; at 12.8 µM; hits give high values", "outline": "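System: recombinant human TDP2 / Amount: 120 nM TDP2 per well / Also added: 5 mM T5PNP chromogenic substrate / Doses: 12.8 µM single point, 1% DMSO / Incubation: 2 h at 37 °C / Detection: p-Nitrophenol epi absorbance / Evaluation: % inhibition relative to enzyme-containing and enzyme-free wells / Repeats: singlicate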", "values": [
      {"smiles": "COc1cc(NC(=S)NNC(=O)CC(C)C)c(OC)cc1Cl", "inhibition": "8.52%"},
      {"smiles": "O=[N+]([O-])c1ccc(NS(=O)(=O)c2ccccc2)c(Cl)c1", "inhibition": "-17.4%"},
      {"smiles": "CCCCN(C)C(=O)c1ccc2c(c1)N(CC)C(=O)c1ccccc1S2(=O)=O", "inhibition": "7.54%"},
      {"smiles": "CC(=O)c1ccc(S(=O)(=O)N2CCC3(CC2)OCCO3)cc1", "inhibition": "25.2% (active)"},
      {"smiles": "CN1c2ccc(C=O)c3c(C=O)ccc(c23)N(C)C1(C)C", "inhibition": "48.6% (active)"},
      {"smiles": "NC(=O)c1ccsc1NC(=O)COC(=O)COc1ccc(C=O)cc1", "inhibition": "2.52%"},
      {"smiles": "COC(=O)[C@]12C[C@H](CC(=O)NCc3cccs3)C(=O)N(CCc3ccc(OC)c(OC)c3)C1=C[C@H](C(C)C)O[C@@H]2C1CC1", "inhibition": "3.66%"},
      {"smiles": "O=C(CSc1ccc(-c2ccccn2)nn1)Nc1ccccc1", "inhibition": "-4.03%"},
      {"smiles": "COc1cccc(CNC(=O)C2CCCN(c3nc4ccccc4o3)C2)c1OC", "note": "(centres undefined)", "inhibition": "-1.52%"},
      {"smiles": "O=C(NC1CCCCC1)N1CCc2[nH]c3ccccc3c2C1", "inhibition": "56.5% (active)"},
      {"smiles": "N#C/C(C(=S)Nc1ccccc1)=C1/NN=C(N2CCOCC2)N1c1ccccc1", "inhibition": "10.7%"},
      {"smiles": "O=c1oc2ccccc2c(CNc2ccccc2)c1[N+](=O)[O-]", "inhibition": "40.8% (active)"},
      {"smiles": "Cc1ccc(C)c(OCCC(=O)OCC(=O)N2CCN(c3ccccc3)CC2)c1", "inhibition": "-10.4%"},
      {"smiles": "CCCCCCCCc1c(O)nc(-n2[nH]c(C)c(CCO)c2=O)[nH]c1=O", "inhibition": "41.6% (active)"},
      {"smiles": "C=CCN(Cc1ccc2c(c1)OCO2)C(C#CC1CC1)C(C)(C)C", "note": "(centres undefined)", "inhibition": "0.99%"},
      {"smiles": "CC1=C(C(=O)N(C(C)C)C(C)C)CC(CC(=O)NCCCCc2ccccc2)C(=O)N1CCC1=CCCCC1", "note": "(centres undefined)", "inhibition": "-5.04%"},
      {"smiles": "Cc1ccccc1Cn1c2ccccc2c2cnn(CC(=O)NCc3ccco3)c(=O)c21", "inhibition": "24.5% (active)"},
      {"smiles": "CCOC(=O)C1CCN(C(=O)C(C)(C)NC(=O)Nc2ccccc2Cl)CC1", "inhibition": "1.3%"},
      {"smiles": "O=C1Nc2ccc([N+](=O)[O-])cc2C1=Nc1cccc(CO)c1", "inhibition": "36.9% (active)"},
      {"smiles": "C=CCN(C(=O)[C@@H](CCCC)[C@@H](O)c1ccc(Cl)cc1)c1ccccc1", "inhibition": "-12.4%"},
      {"smiles": "Cc1cc(C)n2ncc(C(=O)Nc3ccc4c(c3)OCCO4)c2n1", "inhibition": "-3.81%"},
      {"smiles": "CCCN(CCC)c1c([N+](=O)[O-])c(=O)oc2ccccc12", "inhibition": "6.98%"},
      {"smiles": "COc1ccc(C2Nc3ccccc3C(=O)N2Cc2cccs2)cc1COc1c(C)cccc1C", "note": "(centres undefined)", "inhibition": "-6.88%"},
      {"smiles": "COC(=O)[C@H](C(C)C)N(CCCc1cn(Cc2ccccc2)nn1)S(=O)(=O)c1ccc(F)cc1Br", "inhibition": "-3.1%"}
    ]}
  ]
}
